ChEMBL document CHEMBL1134294, “A prodrug form of a Plasmodium falciparum glutathione reductase inhibitor conjugated with a 4-anilinoquinoline” (J Med Chem, 2001)

Legend:
[1] = test system: Plasmodium falciparum; test: Effective dose against chloroquine-resistant Plasmodium falciparum FcB1R; format: functional
How it was run: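 Asynchronous cultures in human erythrocytes (0.5% parasitemia, 1% hematocrit) received serially diluted drug, DMSO ≤0.1%. After 24 h at 37 °C, 0.5 μCi [3H]hypoxanthine was added and incubation continued another 24 h. Growth inhibition was taken versus drug-free control, ED50 read from the concentration–response curve, and reported as mean of ≥3 independent experiments.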

[2] = molecular target: Glutathione reductase (Plasmodium falciparum 3D7, UniProt O15770); test: In vitro inhibition of Plasmodium falciparum Glutathione Reductase; set-up: species or system FcB1
How it was run: (§1)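 Recombinant purified GR (about 5 mU/ml) with 100 μM NADPH in 47 mM potassium phosphate, 200 mM KCl, 1 mM EDTA, pH 6.9, at 25 °C. Enzyme, NADPH and inhibitor are premixed and the reaction is started with 100 μM GSSG. NADPH loss is read at 340 nm. IC50 is taken from increasing inhibitor concentrations in 1% final DMSO, run in duplicate.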

[3] = molecular target: T1, Glutathione reductase, mitochondrial (Homo sapiens) (UniProt P00390); test: Competitive inhibition of human Glutathione Reductase
T1 sequence (whole entry): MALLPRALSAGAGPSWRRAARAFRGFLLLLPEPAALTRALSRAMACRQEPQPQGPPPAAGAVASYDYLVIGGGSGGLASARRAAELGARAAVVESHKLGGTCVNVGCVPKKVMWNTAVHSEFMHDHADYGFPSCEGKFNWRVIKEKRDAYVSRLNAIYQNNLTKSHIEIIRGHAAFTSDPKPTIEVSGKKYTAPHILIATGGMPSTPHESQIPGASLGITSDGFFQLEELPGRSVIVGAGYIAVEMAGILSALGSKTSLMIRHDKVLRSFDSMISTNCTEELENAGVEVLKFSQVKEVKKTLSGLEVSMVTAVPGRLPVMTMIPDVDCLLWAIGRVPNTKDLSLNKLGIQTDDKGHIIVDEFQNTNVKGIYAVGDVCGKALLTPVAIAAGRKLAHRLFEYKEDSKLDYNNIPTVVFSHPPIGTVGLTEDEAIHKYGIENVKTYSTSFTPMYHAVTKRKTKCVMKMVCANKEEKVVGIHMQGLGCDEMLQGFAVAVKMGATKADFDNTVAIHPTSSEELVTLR

[4] = molecular target: Glutathione reductase (Plasmodium falciparum 3D7) (UniProt O15770); test: Competitive inhibition of Plasmodium falciparum Glutathione Reductase; details: Plasmodium falciparum FcB1
[5] = molecular target: T2, Glutathione reductase, mitochondrial (Homo sapiens, UniProt P00390); test: In vitro inhibition of human Glutathione Reductase; how it was run: as §1
T2 sequence (P00390 whole entry): T1 sequence (whole entry)

[6] = read-out: ED50 (the source's name)

Chain of Glutathione reductase (O15770 whole entry): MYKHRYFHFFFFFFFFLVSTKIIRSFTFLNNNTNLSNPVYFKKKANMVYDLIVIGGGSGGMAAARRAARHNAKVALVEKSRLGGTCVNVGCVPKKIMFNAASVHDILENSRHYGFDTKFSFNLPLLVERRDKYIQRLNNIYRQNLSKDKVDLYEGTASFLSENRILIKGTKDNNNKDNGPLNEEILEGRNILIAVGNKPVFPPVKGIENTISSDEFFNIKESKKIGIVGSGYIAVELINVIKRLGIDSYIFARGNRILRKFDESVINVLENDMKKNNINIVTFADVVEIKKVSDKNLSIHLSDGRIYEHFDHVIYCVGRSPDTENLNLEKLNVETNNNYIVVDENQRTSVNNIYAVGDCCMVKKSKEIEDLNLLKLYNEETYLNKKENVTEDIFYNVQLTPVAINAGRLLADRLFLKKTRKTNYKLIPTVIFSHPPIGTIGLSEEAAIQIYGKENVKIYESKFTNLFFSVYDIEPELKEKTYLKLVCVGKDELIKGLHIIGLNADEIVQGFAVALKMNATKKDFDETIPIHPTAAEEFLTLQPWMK
Chain of Glutathione reductase (Plasmodium falciparum 3D7) (O15770 whole entry): as above

| SMILES | EC50 ([1]; read-out: ED50) [nM] | IC50 [2] [nM] | EC50 [1, 6] [nM] | Ki.c [3] [nM] | Ki.c [4] [nM] | IC50 [5] [nM] |
| --- | --- | --- | --- | --- | --- | --- |
| CC1=C(CCCCCC(=O)OCc2cc(NC(=O)CN3CCCCC3)cc(Nc3ccnc4cc(Cl)ccc34)c2)C(=O)c2c(O)cccc2C1=O | 56 |  |  |  |  |  |
| O=C(CN1CCCCC1)Nc1cc(COC(=O)CCCCCc2ccccc2)cc(Nc2ccnc3cc(Cl)ccc23)c1 | 368 |  |  |  |  |  |
| CC1=C(CCCCCC(=O)O)C(=O)c2ccccc2C1=O |  | 500 | 3500 | 1900 | 500 | 2600 |
| CC1=C(CCCCC(=O)O)C(=O)c2c(O)cccc2C1=O |  | 2500 | 7700 | 1100 | 2400 | 1000 |
